Data on two compounds can be found in ChEMBL document CHEMBL3867455, “Accelerating the discovery of antibacterial compounds using pathway-directed whole cell screening” (Bioorg Med Chem, 2016).

Series [1] in a line: Cytotoxicity against African green monkey Vero cells assessed cell viability at 10 uM relative to control. The class given is toxicity, cell-based. To be noted: chlorocebus sabaeus, read-out: Activity.
The test system of series [2] is Staphylococcus aureus subsp. aureus str. Newman. Put plainly: Inhibition of DltB in Taro-deficient Staphylococcus aureus Newman at 1 ug/ml after 16 to 18 hrs. The method in brief:
(§1)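 S. aureus overnight cultures (Newman WT, Newman ΔtarO, SEJ1 ΔltaS, RN4220 ΔypfP) diluted 1:100 in TSB and grown to OD600 ~1. Cultures were normalized to OD600 1 and diluted 1:1000. A DMSO compound dilution series was added to give final 0–32 µg/mL. Plates were incubated at 30°C for 16–18 h, then growth was read as OD600.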

For series [3], the system named is Staphylococcus aureus subsp. aureus USA300. Put plainly: Inhibition of DltB tn::1050 mutant in Staphylococcus aureus USA300 JE2 at 1 ug/ml after 16 to 18 hrs.
The test system of series [4] is Staphylococcus aureus subsp. aureus RN4220. Description: Inhibition of DltB in ypfP-deficient Staphylococcus aureus RN4220 at 1 ug/ml after 16 to 18 hrs. The essentials: as §1
For series [5], the system named is Staphylococcus aureus. Put plainly: Inhibition of DltB in ltaS-deficient Staphylococcus aureus SEJ1 at 1 ug/ml after 16 to 18 hrs. The essentials: as §1
Series [6] has as its system T1, Teichoic acid D-alanyltransferase (Staphylococcus aureus), Q53662 [A355E].
T1 sequence (whole entry): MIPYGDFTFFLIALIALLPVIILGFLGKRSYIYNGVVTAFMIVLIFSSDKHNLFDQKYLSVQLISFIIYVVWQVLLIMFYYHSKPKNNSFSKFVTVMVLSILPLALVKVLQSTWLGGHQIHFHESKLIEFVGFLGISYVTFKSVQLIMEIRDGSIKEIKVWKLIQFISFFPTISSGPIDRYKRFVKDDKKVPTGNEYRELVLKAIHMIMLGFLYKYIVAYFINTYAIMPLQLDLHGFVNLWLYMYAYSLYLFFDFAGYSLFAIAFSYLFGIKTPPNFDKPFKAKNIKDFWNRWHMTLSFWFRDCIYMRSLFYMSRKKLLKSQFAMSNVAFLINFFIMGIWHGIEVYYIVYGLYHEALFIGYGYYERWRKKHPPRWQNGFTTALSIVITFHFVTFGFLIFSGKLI
Description: Inhibition of DltB A355E mutant in Staphylococcus aureus Newman up to 32 ug/ml after 16 to 18 hrs by spectrophotometric analysis. To be noted: Staphylococcus aureus subsp. aureus str. Newman. The method in brief:
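Broth-dilution MIC. Overnight cultures of the parent and the resistant mutants (selected in the […] background) were diluted 1:100 and grown in TSB at 30°C to OD600 ~1. They were then normalized to OD600 1 and diluted 1:1000. Compound series were made in DMSO, with 3 µL added to 147 µL of culture for a final 0–32 µg/mL. Plates were held 16–18 h at 30°C and OD600 was read.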

A short description of series [7]: Cytotoxicity against African green monkey Vero cells assessed cell viability at 2.5 uM relative to control. The class given is toxicity, cell-based. To be noted: chlorocebus sabaeus, read-out: Activity.
A short description of series [8]: Cytotoxicity against African green monkey Vero cells assessed cell viability at 5 uM relative to control. The format is toxicity, cell-based. Conditions: chlorocebus sabaeus, read-out: Activity.
Series [9] in a line: Cytotoxicity against African green monkey Vero cells assessed cell viability at 1.3 uM relative to control. Conditions: chlorocebus sabaeus, read-out: Activity. The class given is toxicity, cell-based.
The subject of series [10] is T2, Teichoic acid D-alanyltransferase (Staphylococcus aureus), Q53662 [S175T].
T2 sequence (whole entry): T1 sequence (whole entry) with S175T, E355A
Put plainly: Inhibition of DltB S175T mutant in Staphylococcus aureus Newman up to 32 ug/ml after 16 to 18 hrs by spectrophotometric analysis. To be noted: Staphylococcus aureus subsp. aureus str. Newman.

The test system of series [11] is Staphylococcus aureus subsp. aureus str. Newman. Description: Inhibition of DltB in Staphylococcus aureus Newman assessed as suppression of 14C-D-Ala incorporation into LTA up to 16 ug/ml preincubated for 30 mins followed by 14C-D-Ala addition after 30 mins by PAGE autoradiography. The essentials:
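S. aureus Newman overnight culture diluted 1:100 and grown in TSB at 30°C to OD600 0.6. Cells were resuspended in 0.25X TSB pH 6.0 with 200 µg/mL D-cycloserine and compound at 0–16 µg/mL (eight levels), then held 30 min at 30°C, 300 rpm. Cells were then resuspended in the same buffer with compound plus 14C-D-Ala for a further 30 min. Lysates were boiled in SDS buffer and run on 4–20% Tris-glycine PAGE, then autoradiographed for labelled LTA.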

For series [12] the test system is unchanged. Put plainly: Inhibition of DltB in Taro deficient Staphylococcus aureus Newman at 5 ug/ml after 16 to 18 hrs. The method in brief: as §1
Series [13] has as its system Staphylococcus aureus subsp. aureus RN4220. Description: Inhibition of DltB in ypfP-deficient Staphylococcus aureus RN4220 at 5 ug/ml after 16 to 18 hrs. The essentials: as §1
Series [14] deals with Staphylococcus aureus. Put plainly: Inhibition of DltB in ltaS-deficient Staphylococcus aureus SEJ1 at 5 ug/ml after 16 to 18 hrs. The essentials:
as §1

Series [15] has as its system Staphylococcus aureus. Put plainly: Antibacterial activity against wild type Staphylococcus aureus Newman at 5 ug/ml after 16 to 18 hrs. The format is functional. The essentials:
as §1

In series [16] the test system is Staphylococcus aureus subsp. aureus USA300. Put plainly: Inhibition of DltB tn::1050 mutant in Staphylococcus aureus USA300 JE2 at 5 ug/ml after 16 to 18 hrs.

SMILES strings stand for the structures. Substitutions are numbered along the chain they refer to. Values after ≈ are worked out from the molar mass of the structure shown. Active and inactive are the calls of the source. No cut-off for these calls is given here. Bounds are passed on as bounds.

For the compound `COc1ccc(-c2csc(NC(=O)/C=C/c3cccs3)n2)c(OC)c1`, the viability at 10 µM in series [1] turned out to be 106%. The inhibition entry in [2], in series [3], in [4], in [5] and in series [11] was “Active” in each case. The MIC is greater than 32 µg/mL in series [6] and 0.5 µg/mL (≈ 1.34 µM) in series [10]. Moreover, the viability at 2.5 µM in series [7] was 106%. Besides, the viability at 5 µM in series [8] is 106%. Besides, in series [9], the viability at 1.3 µM turned out to be 106%.
With `COc1cc(NS(C)(=O)=O)ccc1Nc1c2ccccc2nc2ccccc12`, the inhibition entry in [12], in series [13], in series [14] and in series [16] was “Active” throughout. Also, the MIC in [6] was 2 µg/mL (≈ 5.08 µM); in series [10], greater than 32 µg/mL. Also, the outcome in series [15] was Active.
